Laboratory results published in PubChem BioAssay AID463111 (Johns Hopkins Ion Channel Center, 2010).
The whole screen tested about 310,000 compounds, of which about 2,800 (0.9%) were called active.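 How the source made its calls: active means B-score of the integrated calcium signal more than 4 SD below the library mean, with starting fluorescence not abnormally high; inactive means the rest.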 What follows is part of a selection rich in actives, with near analogues and random picks from the rest.

assay: enhancers of RGS4 function in calcium signaling – cell-based, HEK293 M3R inducible RGS4, calcium flux, primary screen (AID 463111); conditions: HEK293 M3R/inducible RGS4, carbachol calcium flux Fluo4, at 10 µM; hits give low values;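 on B-score: negative B-score means reduced calcium response which marks RGS4 activation or potentiation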
Summary of the method: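 Also added: carbachol at ECmax as muscarinic agonist stimulus; Assay system: HEK293 cells with stable M3R and inducible RGS4; Timing: overnight RGS4 induction, 30 min dye load 37 °C, 20 min compound RT; Measured by: Fluo4-AM (2 µM) calcium-flux fluorescence, kinetic read.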

| Structure (SMILES) | B-score |
| --- | --- |
| CCn1ncc(CNC(=O)C2(C)CC2(Br)Br)c1C (stereo not drawn) | inactive |
| Cc1ccccc1-c1nc(CS(=O)(=O)CC(=O)NC(C)c2ccccc2)c(C)o1 (stereo not drawn) | inactive |
| CC(C)c1ccccc1OCC(O)CN(CC(O)COc1cccc2ccccc12)C(C)C (stereo not drawn) | -10 (active) |
| Cc1ccc(C)c(N2CCN(C(=O)CCc3nc4ccccc4[nH]3)CC2)c1 | inactive |
| Cc1onc(C(=O)NN)c1C(=O)N1CCN(C(c2ccccc2)c2ccccc2)CC1 | inactive |
| CC(=O)N1CCN(c2ccccc2NC(=S)NC(=O)c2cc3ccccc3o2)CC1 | -6.98 (active) |
| Cc1cc(C)cc(C(=O)N(CCc2ccccc2)C2=CC3CCC(C2)N3C)c1 (stereo not drawn) | inactive |
| CN(/C(=N/S(=O)(=O)c1cccs1)c1ccccc1)c1ccc(O)cc1 | inactive |
| CC(C)c1ccc(OCC(O)Cn2cnc3ccccc32)cc1 (stereo not drawn) | inactive |
| CC1(C)CC(=O)C=C(N2CCOCC2)C1 | inactive |
| CC(=O)Nc1ccc(/C(C)=N/NC(=O)CN(c2ccccc2Br)S(C)(=O)=O)cc1 | inactive |
| CCn1nc(C)c(CNC(=O)C2CCC(=O)N(Cc3cccc(F)c3)C2)c1C (stereo not drawn) | inactive |
| CC(NC(=O)c1ccccc1SCC(=O)N1CCCC1)c1ccccc1 (stereo not drawn) | inactive |
| Cc1ccc(CN(C)Cc2cc(=O)oc3cc(C)c(Cl)cc23)cc1 | inactive |
| N#Cc1ccc(/C=C2\CCn3c2nc2cc(C(=O)O)ccc2c3=O)cc1 | inactive |
| CCOc1ccc(NC(=O)C(C)N2C(=O)c3ccccc3C2=O)cc1 (stereo not drawn) | inactive |
| Cc1cccc2c1-c1sc(C(=O)NCCCN3CCc4ccccc4C3)cc1CO2 | -7.27 (active) |
| CC1=C(C)CC2C(=O)N(c3cccc4ccccc34)C(=O)C2C1 (stereo not drawn) | inactive |
| CCC1CCCCN1CCCNC(=O)C1CCC(Cn2c(=O)[nH]c3ccccc3c2=O)CC1 (stereo not drawn) | inactive |
| CC(C)(c1ccccc1)c1ccc(OCCN2CCCC2)cc1 | inactive |
| Cn1c(N)c(C(=O)COC(=O)c2cnc(Cl)c(Cl)c2)c(=O)n(C)c1=O | inactive |

| Structure (SMILES) | B-score |
| --- | --- |
| Cn1c2ccccc2c2c(C(=O)N3CCN(c4ccc(F)cc4)CC3)cn(C3CCCC3)c(=O)c21 | -7.18 (active) |
| CCN1CCN(c2sc(S(C)(=O)=O)nc2S(=O)(=O)c2ccc(Cl)cc2)CC1 | inactive |
| CC(C)N1C(=O)N(c2ccccc2)C(C)(O)CC1(C)C (stereo not drawn) | inactive |
| Cc1ccc(C(C)(C)C)c(OCCCCN2CCCC2)c1 | inactive |
| Cc1oc(C(N)=O)cc1COc1ccc(C(N)=O)cc1 | inactive |
| COc1cccc(CNC(=O)CCC2CCCN(Cc3ccc(OC(F)F)cc3)C2)c1 (stereo not drawn) | -12 (active) |
| CCCN1CCN(C(=O)CCCNC(=O)c2ccc(Cl)cc2)CC1 | inactive |
| CN1CCC(OC(=O)COc2ccc(Cl)cc2Cl)CC1 | -7.11 (active) |
| O=C(Nc1cccc(Cl)c1)c1cc([N+](=O)[O-])ccc1N1CCN(CCO)CC1 | inactive |
| CCCCN1C(=O)/C(=C/C=C2/C=Cc3ccccc3N2CC)SC1=S | inactive |
| CCN(Cc1ccncc1)C(=O)CCc1ccccc1 | inactive |
| CCOC(=O)N1CCN(C(=O)c2ccc(S(=O)(=O)Nc3cccc(C(F)(F)F)c3)cc2)CC1 | inactive |
| Cc1cc(C)cc(OCC(=O)O/N=C(\N)Cc2ccc([N+](=O)[O-])cc2)c1 | -7.82 (active) |
| COc1ccc(CN2CC[C@H]3C=CC[C@@H](C(=O)N4CCOCC4)[C@H]3C2=O)cc1OC | inactive |
| O=C(NC(Cc1ccccc1)C(=O)N1CCCC(C(F)(F)F)C1)c1ccccc1 (stereo not drawn) | inactive |
| COCCn1c(SCC(=O)Nc2nc(C)cs2)nnc1C(C)C | inactive |
| Cc1ccc(N2C(=O)CC(Nc3cccc4ccccc34)C2=O)cc1 (stereo not drawn) | -8.55 (active) |
| CCC(NC(=O)c1ccccc1NC(=O)c1ccccc1)C(=O)NNC(=O)CSc1nc2ccccc2o1 (stereo not drawn) | inactive |
| COc1ccc(/C=C(/NC(=O)c2ccc(C)cc2)c2nc3ccccc3[nH]2)cc1OC | inactive |
| COc1ccccc1-c1cc(C(=O)N2CCCCC2)no1 | inactive |
| COc1ccccc1CNC(=O)C1CCN(C(=O)[C@@H]2Cc3ccccc3CN2)CC1 | inactive |

| Structure (SMILES) | B-score |
| --- | --- |
| CC(C)C(c1nnnn1CCc1ccccc1)N1CCN(C(=O)c2ccco2)CC1 (stereo not drawn) | -10.4 (active) |
| COCCNc1cc(-c2ccccc2)nc2cc(-c3cccc(F)c3)nn12 | -7.61 (active) |
| O=C(CN1CCC(NC(=O)C2CC2)CC1)Nc1ccccc1[N+](=O)[O-] | inactive |
| COc1ccc(-c2cc(C(=O)N(C)CC(=O)Nc3ccccc3Cl)c3ccccc3n2)cc1OC | inactive |
| COC(=O)c1cccc(N(CC(=O)NCC2CCCO2)C(=O)CCC(=O)Nc2cc(C)on2)c1 (stereo not drawn) | inactive |
| CC(C)N(Cc1ccccc1)C(=O)COC(=O)c1ccccc1SCC(=O)N1CCCC1 | -8.67 (active) |
| CCOC(=O)c1c(-c2ccccc2)csc1NC(=S)NC(=O)c1ccccc1 | inactive |
| COc1cc(/C=C(\C#N)c2nc3c(s2)CC(C)CC3)ccc1O (stereo not drawn) | inactive |
| CCCN(CCc1ccccc1)C1CCc2c(O)cccc2C1 (stereo not drawn) | -10.2 (active) |
| C=CCn1c(SCc2ccc(Cl)c(Cl)c2)nnc1C(CO)NC(=O)c1ccc(OC)cc1 (stereo not drawn) | inactive |
| CCOC(=O)C1C(c2ccc(OC)c(OC)c2)c2c([nH][nH]c2=O)CC1(C)O (stereo not drawn) | inactive |
| CCOc1cc(/C=N/NC(=O)c2ccc(CSc3nncn3C)cc2)ccc1OCC(=O)N1CCOCC1 | inactive |
| CCN(CC)C(=O)COc1coc(CN2CCN(Cc3ccccc3)CC2)cc1=O | inactive |
| O=C(NCCCN1CCOCC1)c1ccc2c(c1)N(Cc1cccc(F)c1)C(=O)c1ccccc1S2 | inactive |
| CN1C(=O)/C(=C/c2ccc(C(=O)NC3CCCC3)cc2)Oc2ccccc21 | inactive |
| Cc1ccc(OC(=O)c2ccccc2C(=O)OCC(F)(F)C(F)F)cc1 | inactive |
| CSc1nc(-c2ccco2)nn1C(=O)c1ccccc1Cl | inactive |
| Cc1cc2oc3ccc(NCCC4CCCN4C)cc3c(=O)c2cc1C (stereo not drawn) | -9.61 (active) |
| CN(C)C(CNC(=O)c1cccc(S(=O)(=O)Nc2ccc(Br)cc2)c1)c1ccco1 (stereo not drawn) | inactive |
| Nc1nc(SCc2cccc(Br)c2)n[nH]1 | inactive |
| N/C(Cc1ccc([N+](=O)[O-])cc1)=N\OC(=O)C1CCCCC1 | inactive |
